Results from PMC12936682 (Journal of Pharmaceutical Analysis, 2025).
Like-named read-outs stand apart in the source and are kept apart here.

How the values were obtained:
Notum [1] = target: T1, Notum (Homo sapiens, UniProt Q6P988); assay: Notum inhibition assay; assay type: biochemical; details: for time-dependence of Notum inhibition: pre-incubation 3 and 33 min; for inhibition manner against Notum: inhibition kinetic analyses, Lineweaver-Burk plots
T1 sequence (Q6P988 20-496): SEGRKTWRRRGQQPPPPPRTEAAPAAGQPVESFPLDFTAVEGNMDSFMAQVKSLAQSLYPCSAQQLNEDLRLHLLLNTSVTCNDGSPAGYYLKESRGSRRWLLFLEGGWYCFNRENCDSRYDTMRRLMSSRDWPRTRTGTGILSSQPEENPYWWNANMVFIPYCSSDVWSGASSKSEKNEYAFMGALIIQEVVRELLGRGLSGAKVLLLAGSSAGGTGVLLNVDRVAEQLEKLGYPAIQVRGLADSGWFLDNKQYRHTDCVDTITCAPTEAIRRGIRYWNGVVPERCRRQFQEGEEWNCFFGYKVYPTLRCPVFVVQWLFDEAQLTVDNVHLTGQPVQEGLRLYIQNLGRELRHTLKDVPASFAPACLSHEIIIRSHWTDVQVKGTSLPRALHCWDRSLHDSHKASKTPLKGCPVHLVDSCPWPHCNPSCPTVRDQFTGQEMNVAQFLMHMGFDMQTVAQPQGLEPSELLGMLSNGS
Summary of the method: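 Notum expressed and purified per an earlier protocol. The 200 μL mix held 10 μM OPTS, 0.1 M Tris-HCl pH 7.4 and inhibitor, preincubated at 37 °C for 3 min. For time-dependence, parallel preincubations of 3 and 33 min ran before OPTS addition. Product fluorescence was read at ex 403/em 510 nm after subtracting no-enzyme blanks. IC50 came from nonlinear regression.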

MC3T3-E1 cells [2] = assay: CCK-8 cell viability assay; assay type: cell-based; details: CCK-8, Fig. S5
MC3T3-E1 cells [3] = assay: Osteoblast differentiation: ALP level, ALP staining and alizarin red S staining; assay type: cell-based; details: for level of ALP: MC3T3-E1 osteoblasts, induced differentiation 5 days, Fig. S6
Summary of the method: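 MC3T3-E1 cells were grown in DMEM with 10% FBS and 1% penicillin-streptomycin at 37 °C, 5% CO2. Cells were seeded at 2 × 10³ cells/well for 24 h, then moved to induction medium (10 mM β-glycerophosphate, ascorbic acid) with Dex and test compound added together. ALP staining (BCIP/NBT) followed 7 days and 4% paraformaldehyde fixation (RT, 15 min). ARS staining followed 21 days. Both were viewed by microscope.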

Notum [4] = target: T1, Notum; details: cited from earlier work
[5] = cited from earlier work
[6] = test system: Dex-induced osteoporosis mice; assay: In vivo anti-osteoporosis effects in Dex-induced osteoporosis mice; set-up: species or system C57BL/6J mice; details: for cortical and cancellous bones (micro-CT, H&E): rhein 40 and 80 mg/kg i.g. 5 weeks, PTH i.p., vs Dex
healthy mice = assay: Safety assessment of rhein in mice; assay type: in vivo, C57BL/6J mice; details: 200 mg/kg orally once daily for 14 days, vs control
Summary of the method: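 One group received 0.5% CMC-Na vehicle. The other received test compound at 200 mg/kg orally once daily for 14 days. At the end, serum plus heart, liver, spleen, lung and kidney were collected. Data are mean ± standard deviation, compared by Student's t-test (P < 0.05).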

MC3T3-E1 cells [7] = assay: RNA sequencing of Dex-challenged osteoblasts; assay type: cell-based
Summary of the method: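 Dex-treated MC3T3-E1 cells then received test compound and were cultured for 7 days. Total RNA was extracted from control (DMSO), Dex and Dex plus test compound groups for sequencing.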

[8] = cited from earlier work; remark: listed apart in the source
[9] = treatment 7 days, Dex-challenged MC3T3-E1

Compound | IC50 (Notum [1]) | time-dependence of Notum inhibition (Notum [1]) | growth rates of MC3T3-E1 cells (MC3T3-E1 cells [2]) | level of ALP (MC3T3-E1 cells [3]) | Ki (Notum [1]) | inhibition manner against Notum (Notum [1]) | cortical and cancellous bones (micro-CT, H&E) [6] | other results
Cc1cc(O)c2c(c1)C(=O)c1cccc(O)c1C2=O [Chrysophanol] | 0.946 ± 0.0551 µM | not time-dependent | – | – | – | – | – | –
Cc1cc(O)c2c(c1)C(=O)c1cc(O)cc(O)c1C2=O [Emodin] | 0.286 ± 0.0235 µM | not time-dependent | not enhanced | significantly up-regulated | 0.276 µM | competitive | – | pro-differentiation effects on MC3T3-E1 cells (MC3T3-E1 cells [3]; relative high dose 5 μM): slight pro-differentiation effects
C=C1C(=O)O[C@@H]2C[C@@]3(C)CCCC(=C)[C@@H]3C[C@H]12 [Isoalantolactone] | – | – | – | – | – | – | – | IC50 (Notum [4]; previously reported natural Notum inhibitor ref 41): 0.0606 µM
O=C(O)c1cc(O)c2c(c1)C(=O)c1cccc(O)c1C2=O [Rhein] | 0.00998 ± 0.00084 µM | not time-dependent | not enhanced | significantly up-regulated | 0.0136 µM | competitive | thickened significantly | reduced ALP staining intensity and decreased matrix mineralisation level (MC3T3-E1 cells [3]; 0.5 μM, Dex-challenged MC3T3-E1 cells): totally restored; ALP staining intensity and matrix mineralisation level of osteoblasts (MC3T3-E1 cells [3]; dose-dependent, ALP day 7, ARS day 21, Dex-treated MC3T3-E1): significantly increased; pro-differentiation effects on MC3T3-E1 cells (MC3T3-E1 cells [3]; low dose 0.5 μM): more significant pro-differentiation effects; metabolic stability [5]: poor; Notum expression levels in cortical bone (immunofluorescence) ([6]; Dex-challenged mice treated with rhein): significantly suppressed; BV/TV and BMD at the distal femur ([6]; rhein group, micro-CT): did not increase significantly; BMD increase at the mid femur ([6]; rhein group, micro-CT, compared with distal femur): more prominent; body weight at the outset and at the end of animal tests (healthy mice): no noticeable discrepancy; serum safety indicators (ALB, ALP, ALT, AST, CK, CREA, GLU, TC, TG, TP, BUN) (healthy mice): no significant difference; expression of Wnt signaling-related genes (WNT6, GSK3β) and osteogenic differentiation-related genes (RUNX2, BMP4) (MC3T3-E1 cells [7]; Dex-challenged MC3T3-E1, RNA sequencing): significantly restored; genes downregulated in comparison to the Dex-challenged group (MC3T3-E1 cells [7]; [9]): 78; genes upregulated in comparison to the Dex-challenged group (MC3T3-E1 cells [7]; [9]): 67; oral bioavailability [8]: very lower
Cn1c(=O)c2c(ncn2C)n(C)c1=O [caffeine] | – | – | – | – | – | – | – | IC50 (Notum [4]; previously reported natural Notum inhibitor ref 46): 200 µM
parathyroid hormone 1–34 [PTH, reference compound] | – | – | – | – | – | – | thickened significantly | –
